NF-kB expr up: activators of NF-kB expression in neurons, primary screen, cell-based, HTS | human neuronal cells, NF-kB reporter expression; active compounds read high | fold change at 12.5 µM | 1.6% of 190,000 active; in the data active = fold change above about 3.3
C8 TRAIL sens: viability loss with TRAIL in NB7+C8 cells, primary screen, TRAIL sensitizer project, cell-based, ATPlite luminescence. 1% of 360,000 active. inhibition (viability loss, TRAIL sensitization), % at 10 µM;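 active = compounds causing at least 50% loss of cell viability in the single-dose screen, relative to plate controls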
FLuc act counter: FLuc activators, initial screening, artefact control for FLuc-dependent activation tests, biochemical, ATPlite luminescence; Luciferin 4-monooxygenase (Photinus pyralis), P08659; ATPlite luciferase biochemical, 10 min; 0 = ATP-free wells, 1 = DMSO control; activation factor at 10 µM; 200,000 tested, under 10 active;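 active = luciferase activation factor, scaled between plate controls, of at least 2 with compound at 10 µM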
Target sequence (P08659 whole entry, looked up): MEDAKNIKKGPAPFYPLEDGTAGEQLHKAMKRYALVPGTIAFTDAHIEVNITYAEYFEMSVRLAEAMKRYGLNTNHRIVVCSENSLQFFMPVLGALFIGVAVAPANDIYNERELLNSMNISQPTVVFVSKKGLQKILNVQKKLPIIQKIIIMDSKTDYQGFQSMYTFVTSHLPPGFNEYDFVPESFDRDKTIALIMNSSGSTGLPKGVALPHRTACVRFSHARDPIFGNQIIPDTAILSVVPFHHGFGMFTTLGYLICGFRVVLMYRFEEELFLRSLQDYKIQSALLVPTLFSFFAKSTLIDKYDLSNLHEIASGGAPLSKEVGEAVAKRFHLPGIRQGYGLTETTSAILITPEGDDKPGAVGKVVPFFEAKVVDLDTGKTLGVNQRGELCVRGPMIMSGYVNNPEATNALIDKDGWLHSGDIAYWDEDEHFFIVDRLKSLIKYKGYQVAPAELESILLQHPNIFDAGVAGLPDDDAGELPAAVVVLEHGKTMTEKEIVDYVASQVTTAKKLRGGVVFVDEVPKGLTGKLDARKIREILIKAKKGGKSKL
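Material: Luciferase/luciferin reagent mix | Doses: Test compounds dosed from 2 mM stocks in 100% DMSO | Timing: 10 min incubation after luciferase reagent addition, room temperature | Measured by: Luminescence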
PPC-1+TRAIL kill: compounds killing PPC-1 cancer cells with TRAIL present, primary screen, TRAIL potentiator project, ATPLite luminescence, uHTS; PPC-1 cells + TRAIL, ATPLite viability luminescence; 0.41% of 220,000 active; cell killing (% activity), % at 4 µM or 5 µM;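 active = cell killing above 50% in the first pass at 4 µM, then a duplicate retest at 5 µM averaging 50% or more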;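 also: plate controls were cells with TRAIL plus DMSO for no effect and medium-only wells lacking cells for full effect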
APP 5'UTR act: activators of APP 5'UTR luciferase reporter, primary screen, SH-SY5Y cells. AID 1276, 2008. SH-SY5Y APP 5'UTR luciferase reporter, luminescence; zero percent = DMSO vehicle wells. 1% of 190,000 active. activation, % at 2 µM;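 active = activation above a set limit, based on mean plus 3 SD of controls, cut at about 140% in these data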
FLuc inhib CS: firefly luciferase enzyme inhibitors, primary screen, artefact control for luciferase-based inhibitor screens, biochemical, luminescence, ATPLite; 1.5% of 200,000 active; Luciferin 4-monooxygenase (Photinus pyralis), P08659; AID 1006, 2008; 10 min; inhibition, % at 10 µM;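 active = inhibition above about 50% when tested at 10 µM, limit read from the data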
Starred values were filed as active, the others as inactive; nt = no result given. Sampled rows, rich in hits. Any-hit rate of the full collection: about 2.2%.

SMILES	NF-kB expr up	C8 TRAIL sens	FLuc act counter	PPC-1+TRAIL kill	APP 5'UTR act	FLuc inhib CS
CC(C)c1cc(C(=O)Nc2cc(Cl)ccc2O)no1	8.61*	3.6	0.9	13.5	138.6*	10.6
CCCc1cc(C(=O)Nc2cc(Cl)ccc2O)no1	nt	-24.4	nt	nt	nt	nt
COCCNc1ncnc2c1cnn2-c1ccc(Cl)cc1	7.43*	17.2	0.8	nt	197.2*	21.3
O=C(c1cc(-c2ccc(F)cc2)on1)N1CCCc2ccccc21	1.73	2.4	0.7	-1.3	50.6	29.7
Cc1ccc(S(=O)(=O)N(C)C)cc1NS(=O)(=O)c1ccc(Cl)s1	0.99	-7.4	1.1	30.7	-7.0	-5.1
CS(=O)(=O)N1N=C(c2ccc(Br)cc2)CC1c1cccs1 (stereo unspecified)	1.97	7.0	1	-17.5	8.4	-4.2
COc1cc(OC)c(OC)cc1CCC(C)NCCC(c1ccccc1)c1ccccc1 (stereo unspecified)	nt	18.0	nt	nt	nt	nt
O=C(NCc1ccc(F)cc1)C(c1ccco1)N(C(=O)c1csnn1)C1CC1 (stereo unspecified)	nt	-15.1	nt	nt	nt	nt
C/C(=N\NC(=O)c1cc(O)ccc1O)c1cccc(NC(=O)c2ccc(Cl)cc2)c1	nt	57.8*	nt	nt	nt	nt
Cc1cccc(Cn2ncc(Cl)c(Cl)c2=O)c1	1	53.7*	1.1	9.5	nt	-9.5
O=C(/C=C/c1ccccc1)NC(=S)Nc1ccccc1C(=O)NC1CCCCC1	1.25	4.2	1.1	6.1	10.4	-5.9
c1ccc(-c2ccc3ccccc3n2)cc1	nt	0.3	nt	nt	nt	nt
Cc1ccc(NC(=O)Cc2cc(C(=O)O)c3ccccc3n2)c(C)c1	4.59*	10.4	0.8	15.7	-11.9	21.4
Cc1nc2ccc(-c3nc4ccccc4o3)cc2[nH]1	6.98*	18.1	0.4	48.5	142.9*	63.2*
Cc1cc(C)c(C)c(N=Nc2nc3ccccc3n2C)c1C	1.49	17.8	0.9	5.4	56.4	13.7
O=Nc1ccc(NOC(=O)c2ccccc2)cc1	1.35	9.4	0.1	24.2	-15.4	89.5*
CC(=O)Nc1nc2ccc(-c3nc4ccccc4o3)cc2s1	5.47*	4.9	0.8	15.1	41.4	19.8
Cc1ccc(NC(=O)CCNC(=O)Nc2ccccc2)cc1S(=O)(=O)N(C)C	nt	-1.2	nt	nt	nt	nt
Cc1ccc(-n2cnc3cc(NCc4cccs4)ccc32)cc1	1.45	17.9	0.9	26.8	21.1	9.4
CCOc1ccc(CN(CC)C(=O)c2ccc3c(c2)[nH]c(=O)c(=O)n3CC)cc1OC	nt	-11.0	nt	nt	nt	nt
Cc1cc(C)c2c(=O)n3c(nc2c1)C(C)NC(=O)c1cccnc1-3 (stereo unspecified)	nt	-7.2	nt	nt	nt	nt
O=C(N/N=C/c1ccsc1)c1ccccn1	2.19	18.9	0.5	-0.3	36.0	52.2*
CCCCOC(=O)Nc1nc2ccc(OC)cc2s1	2.2	6.9	0.9	-2.0	31.5	6.2
Cc1ccc(C(=O)Sc2cccccc2=O)cc1	nt	60.7*	nt	nt	nt	nt
C#CCOCCOCCOCCNc1nc(N2CCN(C(=O)[C@H](CCC(=O)O)n3cc(C(N)[C@H](C)CC)nn3)CC2)nc(N2CCN(C(=O)[C@H](CCC(=O)O)n3cc(C(N)[C@H](C)CC)nn3)CC2)n1 (stereo partly specified)	1.05	-15.8	1	12.0	-1.5	-1.2
SMILES	NF-kB expr up	C8 TRAIL sens	FLuc act counter	PPC-1+TRAIL kill	APP 5'UTR act	FLuc inhib CS
CCOC(=O)N1CCC(N2Cc3cccc(C(=O)Nc4cc(F)ccc4F)c3C2=O)CC1	1.07	27.0	1.1	55.7*	10.8	-6.3
Cc1[nH]n(-c2nc(-c3cccc([N+](=O)[O-])c3)cs2)c(=O)c1C	1.93	27.7	0.4	26.3	24.0	61.0*
O=C(Nc1cccc2ccccc12)c1ccc([N+](=O)[O-])o1	nt	21.0	nt	nt	nt	nt
COc1ccccc1-c1nc(-c2ccc(C)nc2OC)no1	2.45	14.1	0.7	18.1	46.4	25.8
O=C(Nc1ccccc1C(=O)Nc1ccccc1C(=O)O)c1ccccc1	nt	18.7	nt	nt	nt	nt
Cc1cc(O)c(CN2CCN(S(=O)(=O)c3cccs3)CC2)cc1C(C)C	nt	8.0	nt	nt	nt	nt
Cc1ccc(CNc2ccc3c(c2)ncn3C(C)(C)C)cc1	2.92	-1.8	0.9	8.1	164.6*	7.2
CCOc1ccc2nc(NC(=O)CN3CCN(C)CC3)sc2c1	1.51	13.4	0.9	19.4	12.3	8.2
COc1ccc(C(=O)N/C(=C/c2cccs2)c2nc3ccccc3[nH]2)cc1OC	1.3	-1.4	1	-10.9	8.4	-4.8
O=C(Nc1cccc(Br)c1)c1cc2ccccc2o1	5.71*	11.2	0.7	14.9	158.4*	31.6
COc1ccccc1/C=C/C(=O)Nc1ccc2c(c1)OCCO2	8.42*	75.4*	0.2	56.2*	134.0	84.8*
COc1ccc(-c2cc3ccc(F)cc3cn2)cc1	nt	57.3*	nt	nt	nt	nt
Cc1ccc2nc(-c3cc(N)cc(N)c3)oc2c1	0.95	75.5*	0.1	28.4	-38.3	94.3*
O=C(Nc1cccc(Cl)c1)Nc1nc(-c2ccccc2)cs1	1.48	14.8	1	21.0	34.4	1.3
CS(=O)(=O)Nc1cccc(NC(=O)C2Cc3c(-c4ccco4)ccnc3O2)c1 (stereo unspecified)	nt	53.2*	nt	nt	nt	nt
COc1ccc(C(C#N)N2N=C(C)CC2c2ccccc2)cc1 (stereo unspecified)	nt	-15.8	nt	nt	nt	nt
N#CCCN1CCN(C(=S)c2ccc(-c3cccc(Cl)c3)o2)CC1	1.98	3.0	1	18.7	31.0	1.8
O=C(Nc1ccc2ccccc2c1)OC1CCS(=O)(=O)C1 (stereo unspecified)	nt	5.4	nt	nt	nt	nt
O=C(OCC(=O)N1CCC(Cc2ccccc2)CC1)c1cccnc1Cl	nt	-13.7	nt	nt	nt	nt
CCCCN(C(=O)NC(=O)Nc1nc2ccc(OC)cc2s1)S(C)(=O)=O	1.71	16.6	0.5	49.7	23.9	50.3*
c1csc(C2=NNC(=NC3CCCCC3)SC2)c1	2.46	15.4	0.3	24.4	137.0*	74.5*
CCCc1ccc(-c2cc(C(=O)Nc3ccc([N+](=O)[O-])cn3)c3ccccc3n2)cc1	0.93	51.1*	0.4	18.5	22.7	58.1*
COc1cccc2oc3ccc(C#Cc4ccccn4)cc3c(=O)c12	nt	69.2*	nt	nt	nt	nt
COc1ccc(N(CC(=O)NCc2ccc(C)cc2)S(=O)(=O)c2c(C)noc2C)cc1	nt	-3.8	nt	nt	nt	nt
CC[C@H](C)[C@@H]1OC(=O)[C@@H](C)[C@@H](CC)NC(=O)[C@H](C)N(C)C(=O)C(C)(C)C(=O)C(C)NC(=O)[C@H](Cc2ccccc2)N(C)C(=O)[C@H](C(C)C)N(C)C(=O)CNC(=O)[C@H](CC(C)C)N(C)C(=O)CNC1=O (stereo partly specified)	nt	59.6*	nt	nt	nt	nt
COC(=O)C1(CC2CC(c3ccc(Cl)cc3)=NO2)CCN(C(=O)OC(C)(C)C)CC1 (stereo unspecified)	nt	13.1	nt	nt	nt	nt
COc1ccccc1NC(=O)c1ccc2[nH]c(C)c(C)c2c1	nt	-25.8	nt	nt	nt	nt
O=C(Nc1cccc(Oc2ccccc2)c1)C1Cc2c(-c3ccco3)ccnc2O1 (stereo unspecified)	nt	-4.4	nt	nt	nt	nt
O=C(Oc1c(Cl)cc(Cl)c2cccnc12)c1cccs1	1	29.2	1	24.1	1.3	-4.2
COc1ccc(C(C(=O)NC2CCCCC2)N(C(=O)CCl)c2ccc(OC)cc2)cc1 (stereo unspecified)	0.19	95.9*	1.1	35.0	-29.3	-7.6

Screens from PubChem BioAssay.
